Assay results reported in ChEMBL document CHEMBL3108771, “Crystal Structures of PI3Kα Complexed with PI103 and Its Derivatives: New Directions for Inhibitors Design” (ACS Med Chem Lett, 2014).

Experiments:
[1] = target: T1, Phosphatidylinositol 4,5-bisphosphate 3-kinase catalytic subunit alpha isoform (Homo sapiens, UniProt P42336); assay: Ratio of PI103 IC50 to compound IC50 for full length human PI3Kalpha
Summary of the method: (§1)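 Inhibitor IC50s were determined against wild-type PI3Kα and the M772A, D810A and Y836A mutants. The mutants were expressed and purified in-house. […] Fold change is the PI103 IC50 divided by the compound IC50 on the same enzyme form.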

[2] = test system: Phosphatidylinositol 4,5-bisphosphate 3-kinase catalytic subunit alpha isoform (Homo sapiens), P42336 [D810A]; assay: Ratio of PI103 IC50 to compound IC50 for full length human PI3Kalpha D810A mutant; summary of the method: as §1
Phosphatidylinositol 4,5-bisphosphate 3-kinase catalytic subunit alpha isoform (Homo sapiens), P42336 [D810A], sequence (P42336 whole entry D810A, canonical isoform): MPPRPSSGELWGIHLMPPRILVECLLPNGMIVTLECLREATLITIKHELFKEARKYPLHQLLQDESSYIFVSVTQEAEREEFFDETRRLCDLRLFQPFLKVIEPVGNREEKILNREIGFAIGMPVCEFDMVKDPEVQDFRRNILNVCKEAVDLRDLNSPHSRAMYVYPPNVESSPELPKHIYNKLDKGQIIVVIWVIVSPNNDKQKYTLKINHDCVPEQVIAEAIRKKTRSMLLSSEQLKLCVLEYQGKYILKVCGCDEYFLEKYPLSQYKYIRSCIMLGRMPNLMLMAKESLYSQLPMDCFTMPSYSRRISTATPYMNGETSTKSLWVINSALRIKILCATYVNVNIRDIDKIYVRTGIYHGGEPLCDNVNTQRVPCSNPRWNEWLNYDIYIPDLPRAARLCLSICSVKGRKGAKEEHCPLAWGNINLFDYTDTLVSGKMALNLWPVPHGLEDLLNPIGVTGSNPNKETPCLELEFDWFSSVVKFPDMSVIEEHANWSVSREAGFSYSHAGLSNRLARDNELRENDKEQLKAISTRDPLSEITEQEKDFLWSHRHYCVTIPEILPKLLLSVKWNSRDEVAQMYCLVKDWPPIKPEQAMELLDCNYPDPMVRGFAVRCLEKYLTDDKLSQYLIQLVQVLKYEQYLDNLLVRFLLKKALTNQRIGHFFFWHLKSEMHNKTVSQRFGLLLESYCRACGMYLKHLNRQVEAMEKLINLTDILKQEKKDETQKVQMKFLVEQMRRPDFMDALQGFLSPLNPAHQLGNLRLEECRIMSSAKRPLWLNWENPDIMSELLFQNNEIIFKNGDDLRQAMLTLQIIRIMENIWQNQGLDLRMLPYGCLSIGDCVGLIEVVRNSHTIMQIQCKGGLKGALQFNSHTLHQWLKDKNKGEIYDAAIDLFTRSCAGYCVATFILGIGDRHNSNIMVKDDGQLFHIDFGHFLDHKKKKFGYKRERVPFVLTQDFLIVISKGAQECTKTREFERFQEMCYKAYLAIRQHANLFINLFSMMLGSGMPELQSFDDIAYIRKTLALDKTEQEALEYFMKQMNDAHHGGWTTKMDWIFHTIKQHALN

[3] = test system: Phosphatidylinositol 4,5-bisphosphate 3-kinase catalytic subunit alpha isoform (Homo sapiens), P42336 [Y836A]; assay: Ratio of PI103 IC50 to compound IC50 for full length human PI3Kalpha Y836A mutant; summary of the method: as §1
Phosphatidylinositol 4,5-bisphosphate 3-kinase catalytic subunit alpha isoform (Homo sapiens), P42336 [Y836A], sequence (P42336 whole entry Y836A, canonical isoform): as the sequence (P42336 whole entry D810A, canonical isoform) above, with A810D, Y836A counted along it

[4] = test system: Phosphatidylinositol 4,5-bisphosphate 3-kinase catalytic subunit alpha isoform (Homo sapiens), P42336 [M772A]; assay: Ratio of PI103 IC50 to compound IC50 for full length human PI3Kalpha M772A mutant; summary of the method: as §1
Phosphatidylinositol 4,5-bisphosphate 3-kinase catalytic subunit alpha isoform (Homo sapiens), P42336 [M772A], sequence (P42336 whole entry M772A, canonical isoform): as the sequence (P42336 whole entry D810A, canonical isoform) above, with M772A, A810D counted along it

[5] = target: Phosphatidylinositol 4,5-bisphosphate 3-kinase catalytic subunit alpha isoform (Homo sapiens, UniProt P42336, Y836A); assay: Inhibition of GST-tagged full length human PI3Kalpha Y836A mutant expressed in baculovirus-infected sf9 cells after 30 mins by TR-FRET assay
Phosphatidylinositol 4,5-bisphosphate 3-kinase catalytic subunit alpha isoform (Homo sapiens, UniProt P42336, Y836A), sequence (P42336 whole entry Y836A, canonical isoform): as the sequence (P42336 whole entry D810A, canonical isoform) above, with A810D, Y836A counted along it
Summary of the method: (§2)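 Each mutant PI3Kα was expressed and purified in-house. IC50 is the mean of at least three independent experiments, each run in duplicate.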

[6] = target: Phosphatidylinositol 4,5-bisphosphate 3-kinase catalytic subunit alpha isoform (Homo sapiens, UniProt P42336, M772A); assay: Inhibition of GST-tagged full length human PI3Kalpha M772A mutant expressed in baculovirus-infected sf9 cells after 30 mins by TR-FRET assay; summary of the method: as §2
Phosphatidylinositol 4,5-bisphosphate 3-kinase catalytic subunit alpha isoform (Homo sapiens, UniProt P42336, M772A), sequence (P42336 whole entry M772A, canonical isoform): as the sequence (P42336 whole entry D810A, canonical isoform) above, with M772A, A810D counted along it

[7] = target: T1, Phosphatidylinositol 4,5-bisphosphate 3-kinase catalytic subunit alpha isoform; assay: Inhibition of N-terminal His-6-tagged full length human PI3Kalpha expressed in baculovirus-infected sf9 cells after 30 mins by TR-FRET assay
Summary of the method: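 IC50 is the mean of at least three independent experiments, each run in duplicate. Typical variation was below 20%.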

[8] = target: Phosphatidylinositol 4,5-bisphosphate 3-kinase catalytic subunit alpha isoform (Homo sapiens, UniProt P42336, D810A); assay: Inhibition of GST-tagged full length human PI3Kalpha D810A mutant expressed in baculovirus-infected sf9 cells after 30 mins by TR-FRET assay; summary of the method: as §2
Phosphatidylinositol 4,5-bisphosphate 3-kinase catalytic subunit alpha isoform (Homo sapiens, UniProt P42336, D810A), sequence (P42336 whole entry D810A, canonical isoform): as the sequence (P42336 whole entry D810A, canonical isoform) above

T1 sequence (P42336 whole entry, canonical isoform): as the sequence (P42336 whole entry D810A, canonical isoform) above, with A810D counted along it

IC50 [7] [nM] | SMILES | other results
990 | Oc1cc(Cl)cc(-c2nc(N3CCOCC3)c3oc4ncccc4c3n2)c1 | 
1210 | Oc1cc(Br)cc(-c2nc(N3CCOCC3)c3oc4ncccc4c3n2)c1 | 
> 10000 | Oc1cc(-c2nc(N3CCOCC3)c3oc4ncccc4c3n2)cc(C(F)(F)F)c1 | 
> 10000 | Cc1cc(O)cc(-c2nc(N3CCOCC3)c3oc4ncccc4c3n2)c1 | 
> 10000 | O=[N+]([O-])c1cc(O)cc(-c2nc(N3CCOCC3)c3oc4ncccc4c3n2)c1 | 
20.6 | Nc1cc(O)cc(-c2nc(N3CCOCC3)c3oc4ncccc4c3n2)c1 | 
40.9 | Oc1cc(F)cc(-c2nc(N3CCOCC3)c3oc4ncccc4c3n2)c1 | 

SMILES | IC50 [7] [nM] | other results
Oc1cc(O)cc(-c2nc(N3CCOCC3)c3oc4ncccc4c3n2)c1 | 5.9 | Ratio IC50 [1]: 3; Ratio IC50 [2]: 1.2; Ratio IC50 [3]: 5.7; Ratio IC50 [4]: 19.4; IC50 [5]: 140 nM; IC50 [6]: 53.4 nM; IC50 [8]: 61.3 nM
